According to ChEMBL document CHEMBL4304751, “Discovery of Novel Pyrido-pyridazinone Derivatives as FER Tyrosine Kinase Inhibitors with Antitumor Activity” (ACS Med Chem Lett, 2019):
In brackets after ≈: the same amount, converted by molar mass.

How the values were obtained:
[1] = Growth inhibition of mouse mock transfected BA/F3 cells assessed as decrease in cell viability after 3 days by luminescence based CellTiter-Glo assay; design: species or system BaF3
Procedure, shortened: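 Ba/F3 growth inhibition run as quadruplicate experiments. GI50 fitted with 95% confidence intervals.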

[2] = biological target: T1, Tyrosine-protein kinase Fer (Homo sapiens, UniProt P16591); test: Inhibition of recombinant N-terminal His-tagged human FER (SH2 domain to C-terminal) expressed in Escherichia coli assessed as decrease in FL-Peptide22 substrate phosphorylation incubated for 90 mins
Target sequence in this assay (P16591 whole entry, the tested form may be a part): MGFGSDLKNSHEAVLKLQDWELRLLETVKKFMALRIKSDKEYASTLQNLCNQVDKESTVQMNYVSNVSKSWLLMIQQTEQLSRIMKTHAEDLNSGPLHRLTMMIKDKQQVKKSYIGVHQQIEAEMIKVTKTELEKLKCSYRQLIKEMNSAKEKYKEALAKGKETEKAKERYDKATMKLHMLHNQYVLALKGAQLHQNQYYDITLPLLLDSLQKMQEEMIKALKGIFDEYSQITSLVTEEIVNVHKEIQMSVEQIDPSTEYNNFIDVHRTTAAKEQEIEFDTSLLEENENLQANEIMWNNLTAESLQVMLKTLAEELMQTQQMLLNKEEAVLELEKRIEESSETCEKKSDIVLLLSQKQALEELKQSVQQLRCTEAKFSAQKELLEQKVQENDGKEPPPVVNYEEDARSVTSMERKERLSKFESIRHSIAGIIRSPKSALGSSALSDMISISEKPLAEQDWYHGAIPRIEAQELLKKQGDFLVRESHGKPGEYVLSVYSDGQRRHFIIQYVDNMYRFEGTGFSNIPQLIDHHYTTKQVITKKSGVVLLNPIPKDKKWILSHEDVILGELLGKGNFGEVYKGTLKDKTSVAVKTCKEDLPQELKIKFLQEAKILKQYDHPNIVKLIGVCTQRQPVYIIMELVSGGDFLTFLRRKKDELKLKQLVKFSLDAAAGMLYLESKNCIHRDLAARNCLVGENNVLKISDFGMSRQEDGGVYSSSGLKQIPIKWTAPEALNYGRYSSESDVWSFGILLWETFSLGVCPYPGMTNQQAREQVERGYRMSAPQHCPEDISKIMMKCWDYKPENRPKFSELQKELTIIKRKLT

[3] = Metabolic stability in mouse liver microsomes assessed as parent compound remaining at 1 uM after 30 mins relative to control; format: ADME, Microsome; details: read-out: Stability
Procedure, shortened: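 Test compound at 1.0 μM incubated 30 min with mouse liver microsomes (1.0 mg/mL protein). The fraction of parent remaining is reported.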

[4] = Cmax in BALB/cAnNCrlCrlj mouse at 10 mg/kg, po administered via gavage after 24 hrs; format: ADME, organism-based; design: dose 10 mg/kg, route oral; details: in vivo
Procedure, shortened: (§1)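 Mouse pharmacokinetics: compound given orally at 10 mg/kg. Unbound plasma concentration is reported as a mean value after oral dosing.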

[5] = biological target: Serine/threonine-protein kinase Chk2 (Homo sapiens) (UniProt O96017); test: Inhibition of recombinant N-terminal GST-fusion protein tagged human full length CHK2 (1 to 543 residues) expressed in baculovirus expression system assessed as decrease in fluorescence labelled CHKtide phosphorylation at 200 nM by off-chip mobility shift assay relative to control
Serine/threonine-protein kinase Chk2 (Homo sapiens), sequence (O96017 whole entry, the tested form may be a part): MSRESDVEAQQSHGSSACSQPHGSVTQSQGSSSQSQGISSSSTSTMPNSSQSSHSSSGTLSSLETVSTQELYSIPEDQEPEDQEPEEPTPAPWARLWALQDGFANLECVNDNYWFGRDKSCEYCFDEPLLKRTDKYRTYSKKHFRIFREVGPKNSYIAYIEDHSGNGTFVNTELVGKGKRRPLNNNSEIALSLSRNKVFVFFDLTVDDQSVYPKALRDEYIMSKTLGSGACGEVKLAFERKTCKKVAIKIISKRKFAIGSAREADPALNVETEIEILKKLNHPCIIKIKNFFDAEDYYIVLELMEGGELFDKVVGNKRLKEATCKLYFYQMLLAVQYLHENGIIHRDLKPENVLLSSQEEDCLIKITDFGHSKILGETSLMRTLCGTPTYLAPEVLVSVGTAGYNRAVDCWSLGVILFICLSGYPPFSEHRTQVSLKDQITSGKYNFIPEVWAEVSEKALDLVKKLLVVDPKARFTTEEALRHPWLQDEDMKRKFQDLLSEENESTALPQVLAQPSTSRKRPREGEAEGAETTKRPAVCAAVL

[6] = biological target: T2, Testis-specific serine/threonine-protein kinase 1 (Homo sapiens) (UniProt Q9BXA7); test: Inhibition of recombinant N-terminal GST fusion protein tagged human full length TSSK1 (1 to 367 residues) expressed in baculovirus expression system assessed as decrease in fluorescence labelled GS peptide phosphorylation at 200 nM by off-chip mobility shift assay relative to control
T2 sequence (whole entry): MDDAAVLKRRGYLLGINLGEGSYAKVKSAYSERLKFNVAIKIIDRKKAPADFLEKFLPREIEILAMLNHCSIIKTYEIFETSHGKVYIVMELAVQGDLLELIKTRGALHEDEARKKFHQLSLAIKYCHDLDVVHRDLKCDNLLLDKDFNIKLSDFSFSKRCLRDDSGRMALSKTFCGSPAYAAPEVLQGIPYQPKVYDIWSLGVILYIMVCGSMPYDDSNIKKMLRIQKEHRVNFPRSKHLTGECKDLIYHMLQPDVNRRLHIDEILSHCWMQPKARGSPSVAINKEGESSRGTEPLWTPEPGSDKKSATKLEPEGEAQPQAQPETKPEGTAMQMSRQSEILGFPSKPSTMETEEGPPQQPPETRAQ

[7] = biological target: Mitogen-activated protein kinase kinase kinase 9 (Homo sapiens) (UniProt P80192); test: Inhibition of recombinant N-terminal GST-fusion protein tagged human MLK1 catalytic domain (110 to 422 residues) expressed in baculovirus expression system assessed as decrease in GST-labelled MAP2K7 phosphorylation at 200 nM by HRP-labelled anti-rabbit antibody based ELISA method relative to control
[8] = biological target: CDK2/Cyclin A2 (Homo sapiens) (UniProt P24941+P20248); test: Inhibition of recombinant human full length N-terminal GST-tagged CDK2 (1 to 298 residues)/GST-tagged CyclinA2 (1 to 432 residues) expressed in baculovirus expression system assessed as decrease in fluorescence labelled modified histone H1 phosphorylation at 200 nM by off-chip mobility shift assay relative to control
[9] = AUC in BALB/cAnNCrlCrlj mouse at 10 mg/kg, po administered via gavage after 24 hrs; format: ADME, organism-based; design: time < 24 hr, dose 10 mg/kg, route oral; details: in vivo; procedure, shortened: as §1
[10] = biological target: Macrophage colony-stimulating factor 1 receptor (Homo sapiens) (UniProt P07333); test: Inhibition of recombinant N-terminal GST-fusion protein tagged human FMS cytoplasmic domain (538 to 972 residues) expressed in baculovirus expression system assessed as decrease in fluorescence labelled Srctide phosphorylation at 200 nM by off-chip mobility shift assay relative to control
[11] = Total plasma clearance in BALB/cAnNCrlCrlj mouse at 1 mg/kg, iv after 24 hrs; format: ADME, organism-based
Procedure, shortened: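 Clearance measured after a single intravenous dose of 1 mg/kg in mice.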

BaF3 = test: Antitumor activity against mouse BA/F3 cells expressing myc/His-tagged ETV6-FER kinase domain (452 to 821 residues) allografted in BALB/cAJcl nu/nu mouse assessed as decrease in tumor volume administered orally once per day for 4 days starting from 6 days after tumor cell implantation and measured during compound dosing; format: functional, cell-based
[12] = biological target: ALK tyrosine kinase receptor (Homo sapiens) (UniProt Q9UM73); test: Inhibition of recombinant N-terminal GST-fusion protein tagged human ALK cytoplasmic domain (1058 to 1620 residues) expressed in baculovirus expression system assessed as decrease in fluorescence labelled Srctide phosphorylation at 200 nM by off-chip mobility shift assay relative to control
[13] = biological target: Receptor-type tyrosine-protein kinase FLT3 (Homo sapiens) (UniProt P36888); test: Inhibition of recombinant N-terminal GST-fusion protein tagged human FLT3 cytoplasmic domain (564 to 993 residues) expressed in baculovirus expression system assessed as decrease in fluorescence labelled Srctide phosphorylation at 200 nM by off-chip mobility shift assay relative to control
[14] = biological target: Mast/stem cell growth factor receptor Kit (Homo sapiens) (UniProt P10721); test: Inhibition of recombinant N-terminal GST-fusion protein tagged human KIT cytoplasmic domain (544 to 976 residues) expressed in baculovirus expression system assessed as decrease in fluorescence labelled Srctide phosphorylation at 200 nM by off-chip mobility shift assay relative to control
[15] = Oral bioavailability in BALB/cAnNCrlCrlj mouse at 10 mg/kg administered via gavage after 24 hrs; format: ADME, organism-based; details: in vivo; procedure, shortened: as §1
[16] = biological target: T1, Tyrosine-protein kinase Fer; test: Inhibition of recombinant N-terminal GST-tagged human full length FER (1 to 822 residues) expressed in baculovirus expression system decrease in fluorescence labelled Srctide phosphorylation at 200 nM by off-chip mobility shift assay relative to control
Target sequence in this assay (P16591 whole entry, looked up, the tested form may be a part): as the sequence (P16591 whole entry, the tested form may be a part) above

[17] = biological target: T3, Interleukin-1 receptor-associated kinase 4 (Homo sapiens) (UniProt Q9NWZ3); test: Inhibition of recombinant N-terminal GST-fusion protein tagged human full length IRAK4 (1 to 460 residues) expressed in baculovirus expression system assessed as decrease in fluorescence labelled IRAK1 phosphorylation at 200 nM by off-chip mobility shift assay relative to control
T3 sequence (whole entry): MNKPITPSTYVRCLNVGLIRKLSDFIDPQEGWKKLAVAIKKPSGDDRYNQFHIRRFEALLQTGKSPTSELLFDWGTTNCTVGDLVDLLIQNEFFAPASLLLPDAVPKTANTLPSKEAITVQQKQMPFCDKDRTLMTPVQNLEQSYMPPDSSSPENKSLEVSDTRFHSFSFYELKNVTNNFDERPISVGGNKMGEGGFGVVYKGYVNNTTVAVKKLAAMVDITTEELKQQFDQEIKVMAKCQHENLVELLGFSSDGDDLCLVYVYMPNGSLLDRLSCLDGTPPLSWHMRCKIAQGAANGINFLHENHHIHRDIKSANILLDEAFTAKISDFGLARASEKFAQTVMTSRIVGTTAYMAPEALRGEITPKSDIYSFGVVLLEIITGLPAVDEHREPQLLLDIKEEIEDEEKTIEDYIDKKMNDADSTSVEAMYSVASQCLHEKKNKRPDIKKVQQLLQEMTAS

[18] = biological target: Proto-oncogene tyrosine-protein kinase ROS (Homo sapiens) (UniProt P08922); test: Inhibition of recombinant N-terminal GST-fusion protein tagged human ROS1 cytoplasmic domain (1883 to 2347 residues) expressed in baculovirus expression system assessed as decrease in fluorescence labelled IRS1 phosphorylation at 200 nM by off-chip mobility shift assay relative to control
Proto-oncogene tyrosine-protein kinase ROS (Homo sapiens), sequence (P08922 whole entry, the tested form may be a part): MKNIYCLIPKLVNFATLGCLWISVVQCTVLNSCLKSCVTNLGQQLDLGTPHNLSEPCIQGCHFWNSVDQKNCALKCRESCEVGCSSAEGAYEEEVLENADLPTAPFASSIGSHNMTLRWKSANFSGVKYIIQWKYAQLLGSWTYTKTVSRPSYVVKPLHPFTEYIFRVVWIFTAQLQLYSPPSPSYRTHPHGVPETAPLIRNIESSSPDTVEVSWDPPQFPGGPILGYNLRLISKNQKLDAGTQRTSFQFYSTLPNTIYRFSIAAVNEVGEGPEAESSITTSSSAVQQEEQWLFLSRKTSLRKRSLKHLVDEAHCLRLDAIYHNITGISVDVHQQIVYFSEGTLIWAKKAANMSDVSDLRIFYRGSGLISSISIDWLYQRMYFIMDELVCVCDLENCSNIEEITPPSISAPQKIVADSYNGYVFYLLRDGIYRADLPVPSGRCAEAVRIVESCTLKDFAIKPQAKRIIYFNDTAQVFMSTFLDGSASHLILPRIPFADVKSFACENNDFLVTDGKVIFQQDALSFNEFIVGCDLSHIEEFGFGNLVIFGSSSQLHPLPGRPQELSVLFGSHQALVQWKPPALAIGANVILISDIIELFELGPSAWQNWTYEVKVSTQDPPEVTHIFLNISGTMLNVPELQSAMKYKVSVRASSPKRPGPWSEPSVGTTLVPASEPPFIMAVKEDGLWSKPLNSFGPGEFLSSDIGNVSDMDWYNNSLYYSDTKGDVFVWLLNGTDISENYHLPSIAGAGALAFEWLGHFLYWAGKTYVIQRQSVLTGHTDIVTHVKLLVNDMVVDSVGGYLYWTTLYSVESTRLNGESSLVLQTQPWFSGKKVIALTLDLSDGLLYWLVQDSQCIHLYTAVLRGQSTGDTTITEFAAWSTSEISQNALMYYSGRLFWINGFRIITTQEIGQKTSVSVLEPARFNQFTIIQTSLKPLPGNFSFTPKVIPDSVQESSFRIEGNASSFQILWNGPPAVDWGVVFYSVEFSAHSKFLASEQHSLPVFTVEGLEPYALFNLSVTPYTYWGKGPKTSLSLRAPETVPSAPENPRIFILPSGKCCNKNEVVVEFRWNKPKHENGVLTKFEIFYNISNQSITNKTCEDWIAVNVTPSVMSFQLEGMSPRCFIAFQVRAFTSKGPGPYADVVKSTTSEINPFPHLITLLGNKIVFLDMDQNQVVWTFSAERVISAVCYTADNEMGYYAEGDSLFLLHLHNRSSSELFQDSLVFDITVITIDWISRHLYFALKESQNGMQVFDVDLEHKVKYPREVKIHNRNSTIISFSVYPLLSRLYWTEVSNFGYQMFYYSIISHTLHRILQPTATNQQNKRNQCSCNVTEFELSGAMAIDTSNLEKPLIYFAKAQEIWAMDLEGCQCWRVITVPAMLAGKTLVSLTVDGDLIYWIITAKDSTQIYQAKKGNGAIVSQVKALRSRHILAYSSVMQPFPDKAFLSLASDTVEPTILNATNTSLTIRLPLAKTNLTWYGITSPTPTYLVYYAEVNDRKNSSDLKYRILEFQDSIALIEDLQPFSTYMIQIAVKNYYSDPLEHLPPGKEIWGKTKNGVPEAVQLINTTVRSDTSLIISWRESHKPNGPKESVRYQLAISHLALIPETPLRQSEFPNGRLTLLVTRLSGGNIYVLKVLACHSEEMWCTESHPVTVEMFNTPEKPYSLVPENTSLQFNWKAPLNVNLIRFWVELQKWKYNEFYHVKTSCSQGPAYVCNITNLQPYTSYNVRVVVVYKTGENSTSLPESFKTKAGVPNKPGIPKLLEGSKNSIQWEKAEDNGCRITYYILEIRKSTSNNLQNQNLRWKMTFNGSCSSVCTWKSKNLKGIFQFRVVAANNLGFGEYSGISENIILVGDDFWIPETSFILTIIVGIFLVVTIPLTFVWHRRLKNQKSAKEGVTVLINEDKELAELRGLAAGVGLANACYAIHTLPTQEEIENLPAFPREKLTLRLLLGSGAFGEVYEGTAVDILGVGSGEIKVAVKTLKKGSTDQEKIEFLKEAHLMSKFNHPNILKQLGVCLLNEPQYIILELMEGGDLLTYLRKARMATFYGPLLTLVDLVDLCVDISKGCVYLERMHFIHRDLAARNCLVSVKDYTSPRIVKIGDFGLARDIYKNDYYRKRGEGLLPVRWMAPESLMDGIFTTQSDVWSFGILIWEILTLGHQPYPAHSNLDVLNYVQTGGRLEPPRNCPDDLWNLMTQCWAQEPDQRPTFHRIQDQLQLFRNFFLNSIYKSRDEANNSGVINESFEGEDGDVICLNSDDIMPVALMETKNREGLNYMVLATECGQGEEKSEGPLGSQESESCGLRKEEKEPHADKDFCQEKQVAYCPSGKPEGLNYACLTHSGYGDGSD

[19] = biological target: Tyrosine-protein kinase SYK (Homo sapiens) (UniProt P43405); test: Inhibition of recombinant N-terminal GST-fusion protein tagged human full length SYK (1 to 635 residues) expressed in baculovirus expression system assessed as decrease in fluorescence labelled Blk/Lyntide phosphorylation at 200 nM by off-chip mobility shift assay relative to control
[20] = Effective permeability of compound at 5 uM after 24 hrs at pH 7.4 by LC/MS/MS based PAMPA assay; format: ADME; details: read-out: Peff
[21] = biological target: Protein-tyrosine kinase 2-beta (Homo sapiens) (UniProt Q14289); test: Inhibition of recombinant N-terminal GST-fusion protein tagged human full length PYK2 (1 to 967 residues) expressed in baculovirus expression system assessed as decrease in fluorescence labelled Blk/Lyntide phosphorylation at 200 nM by off-chip mobility shift assay relative to control
[22] = biological target: Tyrosine-protein kinase Fes/Fps (Homo sapiens) (UniProt P07332); test: Inhibition of recombinant N-terminal GST fusion protein tagged human full length FES (1 to 413/416 to 822 residues) expressed in baculovirus expression system assessed as decrease in fluorescence labelled Srctide phosphorylation at 200 nM by off-chip mobility shift assay relative to control
Tyrosine-protein kinase Fes/Fps (Homo sapiens), sequence (P07332 whole entry, the tested form may be a part): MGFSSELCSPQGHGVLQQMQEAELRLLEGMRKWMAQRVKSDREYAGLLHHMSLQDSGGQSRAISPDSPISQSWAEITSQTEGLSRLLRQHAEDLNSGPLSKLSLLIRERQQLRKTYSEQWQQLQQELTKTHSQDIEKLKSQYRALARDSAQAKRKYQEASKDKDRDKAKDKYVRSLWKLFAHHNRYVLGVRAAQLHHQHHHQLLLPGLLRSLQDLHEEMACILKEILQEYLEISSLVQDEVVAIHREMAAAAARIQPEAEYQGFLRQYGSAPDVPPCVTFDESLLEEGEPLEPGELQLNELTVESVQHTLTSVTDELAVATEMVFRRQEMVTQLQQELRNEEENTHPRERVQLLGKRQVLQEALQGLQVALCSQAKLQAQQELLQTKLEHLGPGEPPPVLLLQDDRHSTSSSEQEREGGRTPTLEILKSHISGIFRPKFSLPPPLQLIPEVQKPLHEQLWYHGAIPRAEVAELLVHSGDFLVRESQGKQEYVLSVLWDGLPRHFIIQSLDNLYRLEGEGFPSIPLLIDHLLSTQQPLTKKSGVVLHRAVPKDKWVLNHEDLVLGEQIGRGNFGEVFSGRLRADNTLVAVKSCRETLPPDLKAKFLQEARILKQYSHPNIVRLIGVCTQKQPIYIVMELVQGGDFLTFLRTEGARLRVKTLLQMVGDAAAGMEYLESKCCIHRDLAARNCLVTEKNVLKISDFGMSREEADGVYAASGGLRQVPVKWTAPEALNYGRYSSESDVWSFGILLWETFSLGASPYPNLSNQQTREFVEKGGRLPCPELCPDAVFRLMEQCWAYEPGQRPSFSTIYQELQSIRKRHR

[23] = Solubility in FaSSIF; format: physicochemical
Procedure, shortened: (§2)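 Solubility expressed as μg/mL, measured in pH 6.8 buffer and in FaSSIF.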

[24] = Toxicity in BALB/cAJcl nu/nu mouse allografted with mouse BA/F3 cells expressing myc/His-tagged ETV6-FER kinase domain (452 to 821 residues) assessed as change in body weight loss at 12.5 to 100 mg/kg, po administered once per day for 4 days starting from 6 days after tumor cell implantation and measured during compound dosing; format: organism-based; details: in vivo
[25] = Solubility in buffer at pH 6.8; format: physicochemical; procedure, shortened: as §2
[26] = biological target: T1, Tyrosine-protein kinase Fer
Target sequence in this assay (P16591 whole entry, looked up, the tested form may be a part): as the sequence (P16591 whole entry, the tested form may be a part) above

Mus musculus = test: Unbound plasma concentration in BALB/cAnNCrlCrlj mouse at 10 mg/kg, po administered via gavage after 24 hrs by non-compartmental analysis; format: ADME, organism-based; details: in vivo; procedure, shortened: as §1
[27] = biological target: Mitogen-activated protein kinase kinase kinase kinase 4 (Homo sapiens) (UniProt O95819); test: Inhibition of recombinant N-terminal GST-fusion protein tagged human HGK catalytic domain (1 to 328 residues) expressed in baculovirus expression system assessed as decrease in fluorescence labelled Moesin-derived phosphorylation at 200 nM by off-chip mobility shift assay relative to control
[28] = Protein binding in BALB/c mouse serum at 10 ug/mL incubated for 4 hrs under shaking condition by LC/MS/MS analysis; format: ADME, cell-free; details: read-out: PPB
Procedure, shortened: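 Binding determined using serum samples from BALB/c mice.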

[29] = biological target: High affinity nerve growth factor receptor (Homo sapiens) (UniProt P04629); test: Inhibition of recombinant N-terminal GST-fusion protein tagged human TRKA cytoplasmic domain (436 to 790 residues) expressed in baculovirus expression system assessed as decrease in fluorescence labelled CSKtide phosphorylation at 200 nM by off-chip mobility shift assay relative to control

Cc1cccc(Nc2nc(NC3CCCCC3N)cc3c2C(=O)NCC3)c1 (racemic)
GI50 at 72 h [1]: 4.3 µM

Cc1cccc(Nc2nc(NC3CCCCC3N)c(Cl)c3cn[nH]c(=O)c23)c1 (racemic)
GI50 at 72 h [1]: 1.5 µM

Cc1cccc(Nc2nc(NC3CCCCC3N)cc3cc[nH]c(=O)c23)c1 (racemic)
GI50 at 72 h [1]: 1.92 µM

Cc1cccc(Nc2nc(N[C@@H]3CCCC[C@@H]3N)c(C#N)c3cn[nH]c(=O)c23)c1
IC50 [2]: 0.00049 µM
remaining at 0.5 h, 1 µM [3]: 96%
Cmax [4]: 360 ng/mL
inhibition [5]: > 90%
inhibition [6]: > 90%
inhibition [7]: > 90%
inhibition [8]: > 90%
AUC at 24 h [9]: 4800 ng·h/mL
inhibition [10]: > 90%
GI50 at 72 h [1]: 0.22 µM
clearance [11]: 12 mL/min/kg
Activity (BaF3): Dose-dependent effect
inhibition [12]: > 90%
inhibition [13]: > 90%
inhibition [14]: > 90%
bioavailability [15]: 34%
inhibition [16]: > 90%
inhibition [17]: > 90%
inhibition [18]: > 90%
inhibition [19]: > 90%
Papp at 24 h, 5 µM [20]: > 50 ×10⁻⁶ cm/s
inhibition [21]: > 90%
inhibition [22]: > 90%
solubility [23]: 2.1 µg/mL (≈ 5.39 µM)
Activity [24]: Non-Toxic
solubility [25]: 0.9 µg/mL (≈ 2.31 µM)
GI50 [26]: 0.0019 µM
Cp(f) (Mus musculus): 3.1 nM
inhibition [27]: > 90%
fraction unbound at 4 h, 10 ug/mL [28]: 0.01
inhibition [29]: > 90%

Cc1cccc(Nc2nc(N[C@@H]3CCCC[C@@H]3N)c(C#N)cc2C(N)=O)c1
remaining at 0.5 h, 1 µM [3]: 100%
Cmax [4]: 420 ng/mL
AUC at 24 h [9]: 2400 ng·h/mL
clearance [11]: 12 mL/min/kg
bioavailability [15]: 17%
Papp at 24 h, 5 µM [20]: 16 ×10⁻⁶ cm/s
solubility [23]: 49 µg/mL (≈ 134 µM)
solubility [25]: 35 µg/mL (≈ 96 µM)
fraction unbound at 4 h, 10 ug/mL [28]: 0.01

Cc1cccc(-n2c(=O)[nH]c3cc(C#N)c(N[C@@H]4CCCC[C@@H]4N)nc32)c1
IC50 [2]: > 1.3 µM

N#Cc1cc(C(N)=O)c(N)nc1N[C@@H]1CCCC[C@@H]1N
IC50 [2]: > 4 µM

Cc1cccc(Nc2ccc(C#N)c(N[C@@H]3CCCC[C@@H]3N)n2)c1
IC50 [2]: > 4 µM

Cc1cccc(Nc2nc(NC3CCCCC3N)cc3cn[nH]c(=O)c23)c1 (racemic)
GI50 at 72 h [1]: 1.5 µM

Cc1cccc(Cc2nc(N[C@@H]3CCCC[C@@H]3N)c(C#N)cc2C(N)=O)c1
IC50 [2]: > 4 µM

N#Cc1cc2c(N)nn(Cc3ccccc3)c2nc1NC1CCCCC1N (racemic)
IC50 [2]: > 4 µM
GI50 at 72 h [1]: > 5 µM
GI50 [26]: > 4 µM
